Active and inactive are the calls of the source. No cut-off for these calls is given here. Where a SMILES comes first, the peptide text is derived from it. Bridges are numbered along the chain shown (N, C = ends). [ ]: non-standard residue; d: D form. S5 = C=CCCC[C@](C)(N)C(=O)O; hCys = N[C@@H](CCS)C(=O)O
How the values were obtained:
[1] = molecular target: T1, Relaxin-3 receptor 1 (Homo sapiens, UniProt Q9NSD7); assay: Displacement of Eu-H3/15 from human RXFP3 receptor expressed in CHOK1 cells by time-resolved fluorescent whole cell binding assay; assay type: cell-based
T1 sequence (Q9NSD7 whole entry): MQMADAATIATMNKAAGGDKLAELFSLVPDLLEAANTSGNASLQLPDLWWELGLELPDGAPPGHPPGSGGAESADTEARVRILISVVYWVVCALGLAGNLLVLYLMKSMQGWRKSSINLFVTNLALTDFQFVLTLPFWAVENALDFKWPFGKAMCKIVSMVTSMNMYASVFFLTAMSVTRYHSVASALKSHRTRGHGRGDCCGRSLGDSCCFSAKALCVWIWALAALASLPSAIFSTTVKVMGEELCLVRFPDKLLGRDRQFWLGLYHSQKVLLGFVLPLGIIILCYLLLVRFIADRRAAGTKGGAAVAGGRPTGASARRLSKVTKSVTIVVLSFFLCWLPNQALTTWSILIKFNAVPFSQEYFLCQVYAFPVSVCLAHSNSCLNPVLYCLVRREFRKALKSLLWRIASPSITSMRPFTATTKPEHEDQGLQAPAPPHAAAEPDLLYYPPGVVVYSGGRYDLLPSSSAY

[2] = molecular target: T2, Relaxin receptor 1 (Homo sapiens) (UniProt Q9HBX9); assay: Agonist activity at RXFP1 receptor (unknown origin) expressed in HEK-293T cells cotransfected with beta-galactosidase assessed as cAMP activation at 10 uM by beta-galactosidase reporter gene assay; assay type: functional, cell-based
T2 sequence (whole entry): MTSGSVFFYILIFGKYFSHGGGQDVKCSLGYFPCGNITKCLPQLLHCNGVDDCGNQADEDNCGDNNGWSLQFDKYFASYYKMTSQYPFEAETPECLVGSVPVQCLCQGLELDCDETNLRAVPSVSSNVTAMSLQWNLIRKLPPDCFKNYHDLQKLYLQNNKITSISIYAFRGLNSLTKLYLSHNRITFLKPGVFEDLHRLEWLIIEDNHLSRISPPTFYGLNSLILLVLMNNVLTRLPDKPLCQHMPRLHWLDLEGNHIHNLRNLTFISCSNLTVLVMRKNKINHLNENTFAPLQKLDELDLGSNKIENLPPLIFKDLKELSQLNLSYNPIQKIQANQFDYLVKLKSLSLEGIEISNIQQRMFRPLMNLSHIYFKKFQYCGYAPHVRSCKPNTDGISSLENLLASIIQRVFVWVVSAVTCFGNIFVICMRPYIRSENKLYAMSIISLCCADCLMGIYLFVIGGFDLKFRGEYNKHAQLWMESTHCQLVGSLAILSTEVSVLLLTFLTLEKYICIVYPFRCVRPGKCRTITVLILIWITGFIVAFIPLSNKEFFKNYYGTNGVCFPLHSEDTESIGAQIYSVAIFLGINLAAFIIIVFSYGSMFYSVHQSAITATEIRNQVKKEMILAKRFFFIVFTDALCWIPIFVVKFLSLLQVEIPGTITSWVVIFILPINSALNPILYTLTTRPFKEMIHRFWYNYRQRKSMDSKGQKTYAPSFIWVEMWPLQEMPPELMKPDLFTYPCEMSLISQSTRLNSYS
Method in brief: (§1)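 Tested for RXFP1 activation at concentrations up to 10 µM, alongside the […] as a reference.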

[3] = molecular target: T3, Relaxin-3 receptor 2 (Homo sapiens, UniProt Q8TDU9); assay: Agonist activity at human RXFP4 receptor expressed in CHOK1 cells cotransfected with beta-galactosidase assessed as inhibition of forskolin-stimulated cAMP by beta-galactosidase reporter gene assay; assay type: functional, cell-based
[4] = molecular target: T2, Relaxin receptor 1 (Homo sapiens); assay: (§2) Agonist activity at RXFP1 receptor (unknown origin) expressed in HEK-293T cells cotransfected with beta-galactosidase assessed as cAMP activation by beta-galactosidase reporter gene assay; assay type: functional, cell-based; method in brief: as §1
[5] = molecular target: T3, Relaxin-3 receptor 2; assay: Displacement of Eu-INSL5 from human RXFP4 receptor expressed in CHOK1 cells by time-resolved fluorescent whole cell binding assay; assay type: cell-based
[6] = molecular target: T1, Relaxin-3 receptor 1; assay: Agonist activity at human RXFP3 receptor expressed in CHOK1 cells cotransfected with beta-galactosidase assessed as inhibition of forskolin-stimulated cAMP by beta-galactosidase reporter gene assay; assay type: functional, cell-based
[7] = molecular target: T4, Relaxin receptor 1 (Homo sapiens, UniProt Q9HBX9); assay: as §2; assay type: functional, cell-based; method in brief: as §1
T4 sequence (Q9HBX9 whole entry): T2 sequence (whole entry)

T3 sequence (Q8TDU9 whole entry): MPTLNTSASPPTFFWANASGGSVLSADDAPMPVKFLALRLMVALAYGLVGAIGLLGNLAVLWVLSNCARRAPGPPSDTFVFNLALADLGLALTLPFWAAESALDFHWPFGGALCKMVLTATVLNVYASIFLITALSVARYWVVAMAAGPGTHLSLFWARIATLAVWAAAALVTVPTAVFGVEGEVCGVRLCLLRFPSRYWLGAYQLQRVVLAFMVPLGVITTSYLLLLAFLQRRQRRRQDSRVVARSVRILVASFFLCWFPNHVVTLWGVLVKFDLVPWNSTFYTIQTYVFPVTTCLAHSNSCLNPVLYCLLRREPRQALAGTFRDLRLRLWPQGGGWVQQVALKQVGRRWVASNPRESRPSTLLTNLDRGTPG

Row | Ki [1] [nM] | Activity [2] | EC50 [3] [nM] | pEC50 [4] | Ki [5] [nM] | EC50 [6] [nM] | pKi [5] | EC50 [7] [nM] | Compound
1 | 151 | inactive | 191 | inactive | 407 | 4.47 |  |  | CC[C@H](C)[C@@H]1NC(=O)[C@H](Cc2ccccc2)NC(=O)[C@@](C)(NC(=O)[C@H](CCCNC(=N)N)NC(=O)CNC(=O)[C@@H](N)CO)CCC/C=C/CCC[C@@](C)(C(=O)N[C@H](C(=O)N[C@H](C(=O)N[C@@H](Cc2ccccc2)C(=O)N[C@H](C(=O)N[C@@H](CO)C(=O)NCC(=O)NCC(=O)N[C@@H](CO)C(=O)N[C@@H](CCCNC(=N)N)C(=O)N[C@@H](Cc2c[nH]c3ccccc23)C(=O)O)[C@@H](C)O)[C@@H](C)CC)C(C)C)NC(=O)[C@H](CCCNC(=N)N)NC1=O (H-SGR[S5]FIR[S5]VIFTSGGSRW-OH; staple (E) 4-8)
2 | 603 | inactive | > 10000 | inactive |  | > 10000 | inactive |  | CC[C@H](C)[C@H](NC(=O)[C@H](Cc1ccccc1)NC(=O)[C@H](CCC(=O)O)NC(=O)[C@H](CCCNC(=N)N)NC(=O)CNC(=O)[C@H](CO)NC(=O)[C@H](CC(C)C)NC(=O)[C@H](CCCNC(=N)N)NC(C)=O)C(=O)N[C@@H](CCCNC(=N)N)C(=O)N[C@@]1(C)CCC/C=C\CCC[C@@](C)(C(=O)N[C@@H](CO)C(=O)NCC(=O)NCC(=O)N[C@@H](CO)C(=O)N[C@@H](CCCNC(=N)N)C(=O)N[C@@H](Cc2c[nH]c3ccccc23)C(=O)O)NC(=O)[C@H](Cc2ccccc2)NC(=O)[C@H]([C@@H](C)CC)NC(=O)[C@H](C(C)C)NC1=O (Ac-RLSGREFIR[S5]VIF[S5]SGGSRW-OH; staple (Z) 10-14)
3 | 93.3 | inactive | 316 | inactive | 275 | 4.47 |  |  | CC[C@H](C)[C@@H]1NC(=O)[C@H](Cc2ccccc2)NC(=O)[C@@](C)(NC(=O)[C@H](CCCNC(=N)N)NC(=O)CNC(=O)[C@H](CO)NC(=O)[C@H](CC(C)C)NC(=O)[C@H](CCCNC(=N)N)NC(=O)[C@@H](NC(=O)CN)C(C)C)CCC/C=C/CCC[C@@](C)(C(=O)N[C@H](C(=O)N[C@H](C(=O)N[C@@H](Cc2ccccc2)C(=O)N[C@H](C(=O)N[C@@H](CO)C(=O)NCC(=O)NCC(=O)N[C@@H](CO)C(=O)N[C@@H](CCCNC(=N)N)C(=O)N[C@@H](Cc2c[nH]c3ccccc23)C(=O)O)[C@@H](C)O)[C@@H](C)CC)C(C)C)NC(=O)[C@H](CCCNC(=N)N)NC1=O (H-GVRLSGR[S5]FIR[S5]VIFTSGGSRW-OH; staple (E) 8-12)
4 | 2510 | inactive | 3720 |  | > 10000 | > 10000 |  |  | CC[C@H](C)[C@@H]1NC(=O)[C@H](Cc2ccccc2)NC(=O)[C@@H](NC(=O)[C@H](CCCNC(=N)N)NC(=O)CNC(=O)[C@H](CO)NC(C)=O)CCSSCC[C@@H](C(=O)N[C@H](C(=O)N[C@H](C(=O)N[C@@H](Cc2ccccc2)C(=O)N[C@H](C(=O)N[C@@H](CO)C(=O)NCC(=O)NCC(=O)N[C@@H](CO)C(=O)N[C@@H](CCCNC(=N)N)C(=O)N[C@@H](Cc2c[nH]c3ccccc23)C(=O)O)[C@@H](C)O)[C@@H](C)CC)C(C)C)NC(=O)[C@H](CCCNC(=N)N)NC1=O (Ac-SGR[hCys]FIR[hCys]VIFTSGGSRW-OH; disulfide 4-8)
5 | 229 | inactive |  |  |  | 11.7 |  |  | CC[C@H](C)[C@@H]1NC(=O)[C@H](Cc2ccccc2)NC(=O)[C@@](C)(NC(=O)[C@H](CCCNC(=N)N)NC(=O)CNC(=O)[C@H](CO)NC(=O)[C@H](CC(C)C)NC(=O)[C@H](CCCNC(=N)N)NC(=O)[C@@H](NC(=O)CNC(C)=O)C(C)C)CCC/C=C/CCC[C@@](C)(C(=O)N[C@H](C(=O)N[C@H](C(=O)N[C@@H](Cc2ccccc2)C(=O)N[C@H](C(=O)N[C@@H](CO)C(=O)NCC(=O)NCC(=O)N[C@@H](CO)C(=O)N[C@@H](CCCNC(=N)N)C(=O)N[C@@H](Cc2c[nH]c3ccccc23)C(=O)O)[C@@H](C)O)[C@@H](C)CC)C(C)C)NC(=O)[C@H](CCCNC(=N)N)NC1=O (Ac-GVRLSGR[S5]FIR[S5]VIFTSGGSRW-OH; staple (E) 8-12)
6 |  | inactive | 537 |  | > 10000 | > 1000 |  |  | CC[C@H](C)[C@@H]1NC(=O)[C@H](Cc2ccccc2)NC(=O)[C@@H](NC(=O)[C@H](CCCNC(=N)N)NC(=O)CNC(=O)[C@H](CO)NC(C)=O)CCC(=O)NCCCC[C@@H](C(=O)N[C@H](C(=O)N[C@H](C(=O)N[C@@H](Cc2ccccc2)C(=O)N[C@H](C(=O)N[C@@H](CO)C(=O)NCC(=O)NCC(=O)N[C@@H](CO)C(=O)N[C@@H](CCCNC(=N)N)C(=O)N[C@@H](Cc2c[nH]c3ccccc23)C(=O)O)[C@@H](C)O)[C@@H](C)CC)C(C)C)NC(=O)[C@H](CCCNC(=N)N)NC1=O (Ac-SGREFIRKVIFTSGGSRW-OH; lactam 4-8)
7 | 575 | inactive | 2750 | inactive | > 10000 | > 10000 |  |  | CC[C@H](C)[C@H](NC(=O)[C@H](Cc1ccccc1)NC(=O)[C@H](CCC(=O)O)NC(=O)[C@H](CCCNC(=N)N)NC(=O)CNC(=O)[C@H](CO)NC(=O)[C@H](CC(C)C)NC(=O)[C@@H](N)CCCNC(=N)N)C(=O)N[C@@H](CCCNC(=N)N)C(=O)N[C@@]1(C)CCC/C=C\CCC[C@@](C)(C(=O)N[C@@H](CO)C(=O)NCC(=O)NCC(=O)N[C@@H](CO)C(=O)N[C@@H](CCCNC(=N)N)C(=O)N[C@@H](Cc2c[nH]c3ccccc23)C(=O)O)NC(=O)[C@H](Cc2ccccc2)NC(=O)[C@H]([C@@H](C)CC)NC(=O)[C@H](C(C)C)NC1=O (H-RLSGREFIR[S5]VIF[S5]SGGSRW-OH; staple (Z) 10-14)
8 |  | inactive | 123 | inactive |  | 3.55 |  |  | CC[C@H](C)[C@@H]1NC(=O)[C@H](Cc2ccccc2)NC(=O)[C@@](C)(NC(=O)[C@H](CCCNC(=N)N)NC(=O)CNC(=O)[C@H](CO)NC(=O)[C@H](CC(C)C)NC(=O)[C@@H](N)CCCNC(=N)N)CCC/C=C/CCC[C@@](C)(C(=O)N[C@H](C(=O)N[C@H](C(=O)N[C@@H](Cc2ccccc2)C(=O)N[C@H](C(=O)N[C@@H](CO)C(=O)NCC(=O)NCC(=O)N[C@@H](CO)C(=O)N[C@@H](CCCNC(=N)N)C(=O)N[C@@H](Cc2c[nH]c3ccccc23)C(=O)O)[C@@H](C)O)[C@@H](C)CC)C(C)C)NC(=O)[C@H](CCCNC(=N)N)NC1=O (H-RLSGR[S5]FIR[S5]VIFTSGGSRW-OH; staple (E) 6-10)
9 |  | inactive |  |  |  |  |  | > 10000 | CC[C@H](C)[C@H](NC(=O)[C@H](C)NC(=O)[C@@H](NC(=O)[C@H](CCC(N)=O)NC(=O)[C@H](C)NC(=O)[C@H](CCCNC(=N)N)NC(=O)[C@@H](NC(=O)[C@H](CC(C)C)NC(=O)[C@H](CCC(=O)O)NC(=O)[C@H](CCCNC(=N)N)NC(=O)CNC(=O)[C@H](CS)NC(=O)[C@H](CC(C)C)NC(=O)[C@H](CCCCN)NC(=O)[C@@H](NC(=O)[C@@H](NC(=O)[C@H](CCC(=O)O)NC(=O)[C@H](CCC(=O)O)NC(=O)[C@H](CCSC)NC(=O)[C@H](Cc1c[nH]c2ccccc12)NC(=O)[C@H](CO)NC(=O)[C@@H](N)CC(=O)O)C(C)C)[C@@H](C)CC)C(C)C)[C@@H](C)CC)C(=O)N[C@@H](CS)C(=O)NCC(=O)N[C@@H](CCSC)C(=O)N[C@@H](CO)C(=O)N[C@H](C(=O)N[C@@H](Cc1c[nH]c2ccccc12)C(=O)N[C@@H](CO)C(=O)O)[C@@H](C)O
